Screening data as filed in PubChem BioAssay.
Rows were chosen to be rich in hits. Some 2.6% of all compounds tested hit in one or more screens of this group.
RAD52 anneal inh = RAD52 (human) annealing inhibition; P43351; recombinant RAD52 DNA annealing, FRET fluorescence; actives 0.46% (n = 360,000); inhibition, % at 18.7 µM; AID 651710;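 active = every replicate showing at least 50% inhibition; inconclusive = mean inhibition at least 50% but not in every replicate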
Target sequence (P43351 whole entry, looked up): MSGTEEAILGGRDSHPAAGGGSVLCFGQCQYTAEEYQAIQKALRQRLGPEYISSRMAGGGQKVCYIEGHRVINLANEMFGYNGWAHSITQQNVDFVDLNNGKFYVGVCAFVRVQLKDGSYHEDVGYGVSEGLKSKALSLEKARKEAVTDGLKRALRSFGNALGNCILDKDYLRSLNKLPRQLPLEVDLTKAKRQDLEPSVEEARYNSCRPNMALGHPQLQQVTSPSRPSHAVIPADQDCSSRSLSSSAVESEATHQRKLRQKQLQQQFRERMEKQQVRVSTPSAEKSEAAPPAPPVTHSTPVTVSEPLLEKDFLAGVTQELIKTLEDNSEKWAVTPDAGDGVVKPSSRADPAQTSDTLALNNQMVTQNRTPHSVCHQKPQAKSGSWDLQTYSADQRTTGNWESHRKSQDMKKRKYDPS
GSIS activator = primary screen for activators of insulin secretion dependent on glucose, INS-1E cells, GLuc reporter luminescence; INS-1E GLuc reporter insulin secretion, 2-3 h; activation, % at 16.6 µM; actives 0.61% (n = 370,000);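 active = lowest replicate activation of at least 40%, so every replicate reaches that level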;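 also: 0% = median of neutral control wells and 100% = median of IBMX positive control wells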
MLL AF4-AF9 inh = inhibitors of human MLL-AF4/AF9 interaction; actives 0.47% (n = 350,000); inhibition, % at 10 µM; AID 651704; AlphaScreen, biotin-AF4 peptide binding to FLAG-AF9; P42568;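 active = every replicate reaching a set inhibition limit, whatever the replicate mean, cut at about 25% in these data; inconclusive = mean inhibition reaches that limit but some replicates miss it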;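 also: 0% = plate neutral control median and 100% = total signal loss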
E-selectin induc = E-selectin induction on HUVECs. P16581. HUVEC E-selectin immunofluorescence imaging; normalized: neutral wells 0, TNF-alpha wells 100. activation, % at 7.58 µM. actives 0.37% (n = 260,000). AID 686992;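 active = mean E-selectin-positive cell signal at least 10% of the positive control, reached in at least 60% of replicates, without over 20% cell loss; inconclusive = no rule given, readout overlaps actives, possibly toxicity-flagged; inactive = the rest, including those meeting only one limit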
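Test system: HUVEC | Signal: Immunofluorescence imaging | Read-out: Percent E-selectin-positive cells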
RAD54 inh = inhibitors of human RAD54 branch migration. AID 602329. actives 0.14% (n = 360,000). inhibition, % at 10.4 µM. RAD54 Holliday junction branch migration, FAM/BHQ fluorescence;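 active = mean normalized replicate activity at least 40 and at least half of replicates scoring 40 or more; inconclusive = only one of the two criteria met; inactive = mean below 40 and under half of replicates reaching 40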;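 also: 0% = median of neutral control wells and 100% = median of positive control wells; inhibitors cause a drop in the FAM fluorescence signal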
rRNA inh HTS = inhibitors of bacterial rRNA selective over humanized ribosomes | GFP signal change (wild-type ribosome), % (no concentration beside the values) | actives 1.6% (n = 350,000) | E. coli WT GFP vs humanized-ribosome RFP mutants, fluorescence, 24 h; stronger effect = lower value; DMSO median 0, no signal -100;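 active = significant combined selectivity score with lowered wild-type GFP, culture density cut under 30%, mutant RFP and density less affected; inactive = any of these conditions unmet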
Active calls of the source: *; u = inconclusive; x = no result given; ! = a repeat was not active.

SMILES	RAD52 anneal inh	GSIS activator	MLL AF4-AF9 inh	E-selectin induc	RAD54 inh	rRNA inh HTS
COc1ccc2[nH]c3c(NCCC4=CCCCC4)ncnc3c2c1	-5	-55	5	-2	x	-54*
COc1ccc(CCNc2nc(-c3ccncc3)cs2)cc1OC	8	21	2	0	x	-27*
COc1ccc2c3c(n(C)c2c1)[C@H](CO)N(Cc1ccc(F)cc1)CC31CCN(CC2CC2)CC1	6	-10	7	0	x	0
C/C(=N/OC(=O)c1ccccc1Br)c1ccc(C)cc1	-13	-2	5	4	0	-18*
Cc1ccc(S(=O)(=O)N(C)C[C@@H]2OCCCC[C@H](C)Oc3ccc(NS(=O)(=O)c4c(C)noc4C)cc3C(=O)N([C@@H](C)CO)C[C@@H]2C)cc1	-70	-2	3	x	-3	2
O=C(COC(=O)c1ccccc1NCCO)NCCC1=CCCCC1	-13	-5	-12	0	-1	-7
C[C@@H]1CCCCO[C@H](CN(C)C)[C@@H](C)CN([C@@H](C)CO)C(=O)c2cc(NC(=O)Nc3ccccc3)ccc2O1	14	-1	-5	0	7	-1
CC(=O)Nc1ccc(C(=O)Nc2cccc(S(=O)(=O)N(C)c3ccccc3)c2)cc1	4	-15	2	-2	0	-25
CN(C(=O)CSc1nc2c(c(=O)[nH]1)CCCC2)C1CCCCC1	-18	0	4	x	x	-15*
C[C@H](CO)N1C[C@H](C)[C@H](CN(C)S(=O)(=O)c2cccc(C#N)c2)OCc2ccccc2-c2c(n(C)c3ccccc23)C1=O	28	-16	3	0	2	-10
O=C1CSC(c2ccccc2)N1c1ccccc1F (centres undefined)	7	39	0	x	-8	8
C[C@H](CO)N1C[C@H](C)[C@H](CN(C)Cc2ccc(Oc3ccccc3)cc2)Oc2ccc(NC(=O)Nc3ccccc3)cc2C1=O	22	-10	-2	1	-6	-1
Cc1ccc(C(C)(C)C)c(OCCCn2ccnc2)c1	-7	35	u	x	x	-57
CC(C)N(CCC#N)C(=O)Nc1ccc2c(c1)CCO2	-18	20	0	74*	x	17
COCCNc1nc(NCc2ccc(NC(C)=O)cc2)c2sc(-c3ccccc3)cc2n1	-21	29	4	0	4	-19
COc1ccc(-c2csc3ncnc(Sc4nnnn4C)c23)cc1	-9	12	0	0	1	-14
COc1ccccc1Cn1c(=S)[nH]c2ccccc2c1=O	3	-3	-1	2	3	-28*
COC(=O)c1cc(NC(=O)Nc2cccc(Cl)c2)ccc1Cl	-13	-18	9	x	11	-51*
CN1C(=O)c2cc(NC(=O)C3CCCC3)ccc2OC[C@H]2O[C@H](CC(=O)NCC3CC3)CC[C@@H]21	12	6	0	0	-1	0
O=C(CCc1ccccc1)Nc1sc2c(c1C(=O)O)CCCC2	-17	-7	-2	0	-19	-32*
O=C1NC(Cc2ccc(O)cc2)c2nc3ccc(Br)cc3c(=O)n2-c2ncccc21 (centres undefined)	-4	-38	6	2	x	-21*
Nc1nnc(SCc2nc3scc(-c4ccccc4)c3c(=O)[nH]2)s1	-180	-15	-2	0	x	-6
CO[C@H]1CC[C@@H]2CCN(C)C(=O)[C@H](C)[C@@H](OC)CN(C)C(=O)c3cc(C#N)ccc3OC[C@H]1O2	2	9	-6	0	4	1
Nc1nc2c(s1)CCCCCCCCCC2	-4	x	6	0	4	-50*
CCN(CC)S(=O)(=O)c1cccc(NC(=O)c2ccc(SC)cc2OC)c1	-18	2	-2	0	4	-25*
SMILES	RAD52 anneal inh	GSIS activator	MLL AF4-AF9 inh	E-selectin induc	RAD54 inh	rRNA inh HTS
CN=c1scc(-c2ccc(F)cc2)n1/N=C/c1ccc(O)c(O)c1	0	0	59*	x	x	-41*
CS(=O)(=O)N1C[C@H](O)COC[C@@H]2O[C@H](CC(=O)NCc3ccc(-c4ccccc4)cc3)CC[C@H]21	58*	-17	15	0	0	-31
O=C(NC1CCCC1)C(C1CC1)n1c(-c2ccccn2)nc2ccccc21 (centres undefined)	-2	43*	x	0	x	x
Cc1c(Cl)cccc1NC(=S)N1CCN(C(=O)c2ccco2)CC1	-5	-1	0	x	6	-28*
Cc1cccc(Nc2nc(N)c([N+](=O)[O-])c(NCc3ccccc3)n2)c1	-14	5	3	x	2	-14
Cn1c(=O)[nH]c(=O)c2c1nc(SCC(O)CCl)n2Cc1ccccc1 (centres undefined)	-4	41*	-9	x	-2	5
C[C@H]1CN([C@@H](C)CO)C(=O)Cc2cc(NS(=O)(=O)c3cccs3)ccc2O[C@H]1CN(C)Cc1ccc(C(=O)Nc2ccccc2N)cc1	-20	0	1	20	x	-6
Fc1ccc(Br)cc1C1C=C(c2ccc(Br)cc2)Nc2ncnn21 (centres undefined)	-35	3	x	x	-7	-30*
CC1C=NC(S(=O)(=O)N2CC[C@@H]3[C@H](CO)N(C)c4ccc(-c5ccc(F)cc5)cc4[C@@H]32)=N1 (some centres undefined)	x	1	x	1	1	-6
CCNC(=O)C[C@H]1CC[C@H]2[C@@H](COc3ccc(NC(=O)c4ccccc4)cc3C(=O)N2C)O1	-11	-1	-4	0	4	3
O=C(Nc1ccc(F)cc1)c1ccc(CSc2ccc(Cl)cc2)o1	-3	x	-2	x	0	-32*
COc1ccc(CN(C)C[C@H]2OCCCC[C@H](C)Oc3ccc(NC(=O)Nc4ccc5c(c4)OCO5)cc3C(=O)N([C@H](C)CO)C[C@H]2C)cc1	8	-26	14	0	-6	1
